Data reported in ChEMBL document CHEMBL3822453 (J Med Chem, 2016).
The source made the active and inactive calls. No cut-off for these calls is given here.

Legend:
[1] = molecular target: T1, DNA repair protein RAD51 homolog 1 (Homo sapiens, UniProt Q06609); assay: Inhibition of human N-terminal 6-histidine/Avi-tagged recombinant RAD51 expressed in Escherichia coli BL21(DE3) assessed as D-loop formation using 5'-32P-labeled 90-mer ssDNA as substrate preincubated for 10 mins followed by substrate addition with subsequent incubation with substrate for 5 mins measured after 20 mins in presence of supercoiled pRS306 dsDNA by agarose gel electrophoresis
T1 sequence (Q06609 whole entry): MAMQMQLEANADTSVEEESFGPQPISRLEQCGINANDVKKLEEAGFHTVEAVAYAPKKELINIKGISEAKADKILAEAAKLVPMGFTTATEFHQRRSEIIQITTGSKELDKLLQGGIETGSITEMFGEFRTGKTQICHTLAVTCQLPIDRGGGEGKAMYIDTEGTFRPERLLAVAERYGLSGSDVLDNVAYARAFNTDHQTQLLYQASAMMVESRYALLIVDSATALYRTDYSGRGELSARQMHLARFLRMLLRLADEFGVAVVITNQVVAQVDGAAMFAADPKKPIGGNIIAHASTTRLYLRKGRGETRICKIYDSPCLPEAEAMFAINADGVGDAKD

[2] = molecular target: T2, DNA repair protein RAD51 homolog 1 (Homo sapiens) (UniProt Q06609); details: 5 to 100 uM
T2 sequence (whole entry): T1 sequence (Q06609 whole entry)

[3] = molecular target: T2, DNA repair protein RAD51 homolog 1 (Homo sapiens); details: 40 uM
[4] = molecular target: T1, DNA repair protein RAD51 homolog 1; assay: Inhibition of Escherichia coli BL21(DE3) expressing human N-terminal 6-histidine/Avi-tagged RAD51 binding to 5'-Alexa488-oligo-dT45 ssDNA preincubated for 40 mins followed by substrate addition measured after 40 mins by fluorescence polarization based microplate method
How it was run: (§1)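 Human RAD51 preincubated with compound in DMSO at 37 °C for 40 min, then 5'-Alexa488-oligo-dT45 added and incubated another 40 min at 37 °C. Buffer: 20 mM HEPES pH 7.5, 2 mM ATP, 10 mM MgCl2, 0.1 mM TCEP. IC50 from least-squares dose–response fits with standard error.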

[5] = molecular target: T1, DNA repair protein RAD51 homolog 1; assay: Inhibition of Escherichia coli BL21(DE3) expressing human N-terminal 6-histidine/Avi-tagged RAD51 binding to 5'-Alexa488-oligo-dT45 ssDNA at 5 to 100 uM preincubated for 40 mins followed by substrate addition measured after 40 mins by fluorescence polarization based microplate method; details: read-out: Imax
How it was run: as §1, with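 “TCEP. Final: 0.2 µM RAD51, 2.22 nM ssDNA, 30 mM NaCl, 4% DMSO. Fluorescence polarization read at 485/535 nm.” for “TCEP.”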

[6] = molecular target: T1, DNA repair protein RAD51 homolog 1; assay: Inhibition of RAD51-mediated homologous recombination in human HEK293-DR-GFP cells transfected with pCBASce expressing I-Sce-I after 24 hrs following transfection by 7-aminoactinomycin D staining based flow cytometry
[7] = molecular target: T1, DNA repair protein RAD51 homolog 1; assay: Effect on stabilization of Escherichia coli BL21(DE3) expressing human N-terminal 6-histidine/Avi-tagged RAD51-circular pRS306 virion ssDNA nucleoprotein filament at 30 uM after 40 mins in presence of NaCl by SYBR gold staining based agarose gel electrophoresis; type: ADME
[8] = molecular target: T1, DNA repair protein RAD51 homolog 1; assay: Inhibition of Escherichia coli BL21(DE3) expressing human N-terminal 6-histidine/Avi-tagged RAD51 binding to circular pRS306 virion ssDNA preincubated for 40 mins followed by ssDNA addition measured after 5 mins by agarose gel electrophoresis
[9] = system: HEK293; assay: Effect on RAD51 levels in soluble nuclear fraction of HEK293-DR-GFP cells at 20 uM after 8 hrs by Western blot analysis; type: ADME, cell-based; details: human, hek293, 8 h
How it was run: (§2)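 Subconfluent 293-DR-GFP cells grown with compound for the indicated time. Fractionated at 4 °C: hypotonic buffer on ice 15 min (cytosol); pellet in hypotonic buffer + 0.5 M NaCl 15 min (soluble nuclear); RIPA extraction three times 5 min, insoluble pellet kept (chromatin). Fractions run on 10% SDS-PAGE, blotted to PVDF, probed with rabbit anti-RAD51 (1:2000) or anti-PCNA (1:1000), read by ECL.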

[10] = system: HEK293; assay: Induction of single strand annealing activity in human HEK293-SA-GFP cells transfected with pCBASce expressing I-Sce-I up to 40 uM at 24 hrs post transfection by 7-aminoactinomycin D staining based flow cytometry; type: functional, cell-based
How it was run: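 293-DR-GFP (HR) or 293-SA-GFP (SSA) reporter cells electroporated (325 V, 975 µF) with 37.5 µg/mL I-SceI plasmid pCBASce or empty pCAGGS control. Seeded in complete DMEM + 0.5% DMSO with compound added at transfection, grown out 24 h. Cells resuspended with 1 µg/mL 7-AAD for flow cytometry, dead/apoptotic cells gated out, GFP-positive fraction scored among live cells.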

[11] = system: HEK293; assay: Effect on RAD51 levels in chromatin fraction of HEK293-DR-GFP cells at 20 uM after 8 hrs by Western blot analysis; type: cell-based; details: human, hek293, 8 h; how it was run: as §2
[12] = system: U2OS; assay: Cytotoxicity against human U2OS cells assessed as cell survival treated with ionizing radiation followed by compound addition after 7 to 11 days by crystal violet staining based colony counting method; type: functional
How it was run: (§3)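 Cells grown to subconfluence, X-irradiated at 1.5 Gy/min, trypsinized and seeded at 1000–1500 cells/well in complete medium with 0.5% DMSO plus compound at the indicated dose, kept through outgrowth. Incubated 7–11 days until colonies of ≥50 cells. Stained ≥30 min at room temperature in 6% glutaraldehyde + 0.5% crystal violet, then counted automatically. PC-3 grown in DMEM:F12 (1:1) with 10% FCS.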

[13] = system: Saccharomyces cerevisiae; assay: (§4) Inhibition of Saccharomyces cerevisiae RAD52 D-loop activity using 5'-32P-labeled 90-mer ssDNA as substrate up to 100 uM preincubated for 10 mins followed by substrate addition with subsequent incubation with substrate for 5 mins measured after 20 mins in presence of supercoiled pRS306 dsDNA by agarose gel electrophoresis
How it was run: (§5)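 Yeast Rad51 (1 µM) with Rad52 (2 µM), or E. coli RecA (0.4 µM), preincubated with compound at 37 °C for 10 min. 32P 90-mer ssDNA added with 1 mM MgCl2 for 5 min, then supercoiled pRS306 with MgCl2 raised to 10 mM for 20 min. dsDNA step in 20 mM HEPES pH 7.5, 2 mM ATP, 10 nM ssDNA, 4.5 nM dsDNA. Read by agarose gel and phosphorimaging.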

[14] = system: PC-3; assay: Cytotoxicity against human PC3 cells assessed as cell survival treated with ionizing radiation followed by compound addition after 7 to 11 days by crystal violet staining based colony counting method; type: functional; how it was run: as §3
[15] = system: HEK293; assay: Effect on RAD51 levels in cytosol of HEK293-DR-GFP cells at 20 uM after 8 hrs by Western blot analysis; type: ADME, cell-based; details: human; how it was run: as §2
[16] = system: Escherichia coli; assay: as §4, with “Escherichia coli RecA” for “Saccharomyces cerevisiae RAD52”; how it was run: as §5
[17] = system: Saccharomyces cerevisiae; assay: as §4, with “RAD51” for “RAD52”; how it was run: as §5
[18] = molecular target: T1, DNA repair protein RAD51 homolog 1; assay: Effect on stabilization of Escherichia coli BL21(DE3) expressing human N-terminal 6-histidine/Avi-tagged RAD51-circular pRS306 virion ssDNA nucleoprotein filament at 100 uM after 40 mins in presence of NaCl by SYBR gold staining based agarose gel electrophoresis; type: ADME
[19] = molecular target: T1, DNA repair protein RAD51 homolog 1; assay: Inhibition of IR-induced RAD51 accumulation in HEK293-DR-GFP cells subnuclear foci at 20 uM after 8 hrs by fluorescence microscopy; type: cell-based
How it was run: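 293-DR-GFP cells grown on coverslips for 2 days, X-irradiated at 1.5 Gy/min, fixed after 0, 2, 4 or 8 h outgrowth. Paraformaldehyde fixation and Triton permeabilization. Stained with rabbit anti-RAD51 plus anti-RPA or anti-γH2AX, DAPI counterstain. At least 100 nuclei scored per condition.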

[20] = system: MCF7; assay: Cytotoxicity against human MCF7 cells assessed as cell survival treated with ionizing radiation followed by compound addition after 7 to 11 days by crystal violet staining based colony counting method; type: functional; how it was run: as §3

Q: With CN(C)c1ccc(-c2nc3cc(F)ccc3n3cccc23)cc1 as the molecule, how does the IC50 [1] read?
A: > 100 µM

Q: How did the Imax [2] turn out when COc1ccc2c(c1)nc(-c1ccc(N)cc1)c1cccn12 was run?
A: 100%

Q: Which inhibition [3] does the source give for COc1ccc2c(c1)NC(c1ccc(N(C)C)cc1)c1cccn1-2 (stereo in doubt; 1) [listing 1 of 2 here] here?
A: 83%

Q: What about the Imax [2] of the same molecule?
A: 74%

Q: CN(C)c1ccc(-c2nc3cc(F)c(F)cc3n3cccc23)cc1 was tested. Which IC50 [1] did it give?
A: > 100 µM

Q: Which Imax [2] does the source give for Oc1ccc2c(c1)nc(-c1cccnc1)c1cccn12 here?
A: 53%

Q: For COc1ccc2c(c1)nc(-c1cccnc1)c1cccn12, which Imax [2] is on record?
A: 74%

Q: What about the IC50 [4] of the same molecule?
A: > 100 µM

Q: Which IC50 [1] does the source give for O=[N+]([O-])c1ccc(-c2nc3ccccc3n3cccc23)cc1 here?
A: > 100 µM

Q: And the IC50 [4]?
A: > 100 µM

Q: How did the Imax [2] turn out when COc1ccc2c(c1)NC(c1ccc(N(C)C)cc1)c1cccn1-2 (racemic) was run?
A: 17%

Q: COc1ccc2c(c1)nc(-c1ccc([N+](=O)[O-])cc1)c1cccn12 was tested. Which IC50 [1] did it give?
A: > 100 µM

Q: Which Imax [2] does the source give for COc1ccc2c(c1)nc(-c1ccc(N(C)C)cc1)c1cccn12 here?
A: 67%

Q: For COc1ccc2c(c1)NC(c1ccc(N(C)C)cc1)c1cccn1-2 (stereo in doubt; 1) [listing 2 of 2 here], which Emax [5] is on record?
A: 33%

Q: What about the IC50 [6] of the same molecule?
A: 13.1 µM

Q: And the IC50 [1]?
A: 21.3 µM

Q: How did the IC50 [1] turn out when C1=C(c2nc3ccccc3n3cccc23)CCCC1 was run?
A: > 100 µM

Q: Which IC50 [4] does the source give for c1ccc2c(c1)nc(-c1ccncc1)c1cccn12 here?
A: > 100 µM

Q: CN(C)c1ccc(-c2nc3cc(O)ccc3n3cccc23)cc1 was tested. Which Imax [2] did it give?
A: 91%

Q: With c1ccc2c(c1)nc(-c1ccc(N3CCOCC3)cc1)c1cccn12 as the molecule, how does the Imax [2] read?
A: 68%

Q: What about the IC50 [4] of the same molecule?
A: > 100 µM

Q: Which IC50 [1] does the source give for FC(F)(F)Oc1ccc(-c2nc3ccccc3n3cccc23)cc1 here?
A: > 100 µM

Q: With O=C1C(Cl)=C(N2CCOCC2)C(=O)N1c1ccc(Cl)c(Cl)c1 as the molecule, how does the Activity [7] read?
A: Active

Q: And the Activity [8]?
A: Dose-dependent effect

Q: How did the IC50 [1] turn out when O=[N+]([O-])c1cccc(-c2nc3ccccc3n3cccc23)c1 was run?
A: > 100 µM

Q: What about the IC50 [4] of the same molecule?
A: > 100 µM

Q: COc1ccc2c(c1)nc(-c1ccc(O)cc1)c1cccn12 was tested. Which Imax [2] did it give?
A: 13%

Q: Which IC50 [1] does the source give for O=[N+]([O-])c1ccc(-c2nc3cc(O)ccc3n3cccc23)cc1 here?
A: > 100 µM

Q: Which results are given for CCNc1ccc(-c2nc3ccccc3n3cccc23)cc1?
A: Activity [7]: Not Active; Activity [9]: Non-toxic; Activity [10]: inactive; Activity [11]: Non-toxic; Activity [12]: Active; inhibition [13]: inactive; Activity [14]: Active; Activity [15]: Non-toxic; inhibition [16]: inactive; inhibition [17]: inactive; Activity [18]: Not Active; Imax [2]: 91%; inhibition (INH) [19]: Not Active; Activity [20]: Active

Q: Which IC50 [1] does the source give for c1ccc2c(c1)nc(-c1ccc(N3CCCC3)cc1)c1cccn12 here?
A: > 100 µM

Q: How did the IC50 [1] turn out when c1ccc2c(-c3nc4ccccc4n4cccc34)cccc2c1 was run?
A: > 100 µM

Q: How did the IC50 [4] turn out when Nc1cccc(-c2nc3ccccc3n3cccc23)c1 was run?
A: > 100 µM

Q: Which IC50 [1] does the source give for Oc1ccc(-c2nc3ccccc3n3cccc23)cc1 here?
A: > 100 µM

Q: What about the IC50 [4] of the same molecule?
A: > 100 µM
